This excerpt belongs to a sample that is enriched for hits.
hDAT+cocaine – changed hDAT dopamine uptake under cocaine IC80, either direction, primary screen, cocaine antagonist project, cell-based, LLC-PK1 hDAT, [14C]-dopamine uptake, MLSMR | Sodium-dependent dopamine transporter (Homo sapiens), Q01959 | LLC-PK1 hDAT cells, [14C]-dopamine uptake with cocaine IC80; actives deviate in either direction | hit rate 1.3% among 110,000 | B-score at 10 µM | AID 449768, 2010;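 active = Z score or B-score, a plate-position-corrected score, falls beyond the plate's 99.7% confidence bounds, in either direction; inactive = both scores lie inside the 99.7% bounds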
MMP13 inh – human MMP13 inhibitors, primary screen, biochemical, FRET peptide cleavage. MMP-13 fTHP FRET cleavage, Mca fluorescence. hit rate 0.07% among 65,000. inhibition, % at 4 µM. Collagenase 3 (Homo sapiens), P45452;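 active = inhibition above the mean of compound-free control plate wells plus 3 SD, cut at about 14% in these data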
Candida biofilm – clotrimazole potentiators killing Candida biofilms, primary screen, with clotrimazole, Alamar Blue; C. albicans biofilm + clotrimazole; inhibition, % at 6 µM; hit rate 0.14% among 85,000; AID 834, 2007;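 active = inhibition above 20%; inactive = inhibition below 20%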;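 note: preformed 24 hr biofilms exposed to compound for 48 hr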
D1 mod – D1 CRE-luciferase signal change, two-sided – cell-based, HEK293 D1, dopamine EC30, D1 allosteric modulator project, primary screen; dopamine EC30 potentiation; actives deviate in either direction; hit rate 5.9% among 58,000; D(1A) dopamine receptor (Homo sapiens), P21728; B-score at 10 µM;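 active = luminescence count or its row- and column-corrected plate score outside the 99.7% band of the plate's sample wells, on either side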
Target sequence (P21728 whole entry, looked up): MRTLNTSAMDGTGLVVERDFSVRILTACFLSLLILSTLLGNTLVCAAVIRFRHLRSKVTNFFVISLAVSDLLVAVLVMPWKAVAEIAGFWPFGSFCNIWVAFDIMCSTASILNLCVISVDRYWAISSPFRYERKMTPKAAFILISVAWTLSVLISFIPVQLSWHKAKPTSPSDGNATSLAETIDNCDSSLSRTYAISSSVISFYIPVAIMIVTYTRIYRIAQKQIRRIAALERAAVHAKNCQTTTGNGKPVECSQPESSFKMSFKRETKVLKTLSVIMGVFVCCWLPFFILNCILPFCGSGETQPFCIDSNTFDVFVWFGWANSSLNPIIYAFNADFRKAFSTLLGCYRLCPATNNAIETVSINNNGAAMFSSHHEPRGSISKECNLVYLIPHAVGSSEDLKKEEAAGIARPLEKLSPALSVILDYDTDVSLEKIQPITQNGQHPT
AP complement – alternative complement pathway inhibitors, primary screen, biochemical, ELISA, human serum, orthogonally pooled compounds; LPS-coated ELISA, C3 deposition; tested in compound mixtures; inhibition, % at 5 µM; hit rate 0.08% among 62,000; AID 1235, 2008;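 active = inhibition above 30% in each of the two pooled mixtures holding the compound, so the lower value exceeds 30%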
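Test system: human serum alternative complement pathway, C3 deposition on LPS-coated wells; also added: Plate-bound LPS; doses: 5 µM per compound in ten-compound mixtures; schedule: 1 h at 37 °C; detection: Anti-C3 ELISA, OD 450 nm; evaluation: percent inhibition of C3 deposition onto LPS; repeats: two pool placements per compound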
D1 mod confirm – D1 receptor positive allosteric modulators, retest, confirmation, cell-based, HEK293 D1, CRE-luciferase, duplicate | AID 642, 2007 | hit rate 88% among 2,200 | shares compounds with D1 mod | luminescence at 10 µM | dopamine EC30 potentiation; stronger effect = higher value;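 active = luminescence in either of two replicates above the same-plate mean plus 3 SD of the low-dose dopamine control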
D1 no dopamine – D1 receptor agonism without dopamine, confirmation, mechanism study for D1 allosteric modulator project, cell-based, HEK293 D1, CRE-luciferase, secondary assay 1 | shares compounds with D1 mod | luminescence, no dopamine; stronger effect = higher value | luminescence at 10 µM | hit rate 0.8% among 1,900; in the data active = luminescence above about 3900
Isoprot counter – counter-screen for D1 modulators: isoproterenol response in HEK293 cells; luminescence at 10 µM; hit rate 63% among 2,200; HEK293 D1 CRE-luciferase, isoproterenol EC30 counter-screen; stronger effect = higher value; shares compounds with D1 mod;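 active = luminescence in either replicate above plate mean of wells with a partly effective reference agonist dose plus 3 SD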;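 note: isoproterenol raises cAMP through native beta-adrenoceptor Gs so signal bypasses D1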
Of the large screens only hits and unclear results are named; the others gave an inactive call (follow-up assays come after a bar, where shown).

CCOC(=O)c1c(-c2ccccc2)csc1NC(=O)c1nn(CC)cc1Br	none
COc1ccc(-c2cc(-c3ccccc3O)[nH]n2)cc1OC	D1 mod 3.4 | D1 mod confirm 8764 | D1 no dopamine inactive | Isoprot counter 3764
COC(=O)c1cc(C)sc1NC(=O)c1cccnc1	D1 mod 5.4 | D1 mod confirm 16836 | D1 no dopamine inactive | Isoprot counter 3924
C#CCOC(=O)Nc1ccc(=O)n(Cc2c(Cl)cccc2Cl)c1	none (no result: MMP13 inh, Candida biofilm, D1 mod, AP complement)
O=C(COC(=O)[C@H](Cc1ccccc1)NS(=O)(=O)c1ccccc1F)NC1CCCCC1	none (no result: MMP13 inh, Candida biofilm, D1 mod, AP complement)
CCOC(=O)C[C@H]1c2cc(C(F)(F)F)ccc2S(=O)(=O)N1C(C)C	none (no result: MMP13 inh, Candida biofilm, D1 mod, AP complement)
COC(=O)c1ccc(Oc2cc(C)nc(-n3nc(C)cc3C)n2)cc1	D1 mod 7.8 (no result: Candida biofilm) | D1 mod confirm 18884 | D1 no dopamine inactive | Isoprot counter 5724
Cc1ccc(C(=O)CC(=O)c2cc(Cl)ccc2O)cc1	none (no result: MMP13 inh, D1 mod, AP complement)
O=C1OCC(CO)(CO)N=C1NNc1ccc(Cl)c(Cl)c1	none (no result: MMP13 inh, Candida biofilm, D1 mod, AP complement)
CC(C)Oc1ccccc1C1CC(=O)Nc2cc3c(cc21)OCCO3 (stereo unspecified)	D1 mod 2.3 | D1 mod confirm 10132 | D1 no dopamine inactive | Isoprot counter inactive
Nc1[nH]nc2nc(N3CCCC3)nc(-c3ccccc3)c12	D1 mod 15 | D1 mod confirm 18304 | D1 no dopamine inactive | Isoprot counter 3664
COc1ccc(CC(=O)N2CCN(c3ccccn3)CC2)cc1OC	none
CC(C#N)Sc1nc2ccccc2c(=O)n1-c1ccccc1 (stereo unspecified)	D1 mod 9.2 | D1 mod confirm 22624 | D1 no dopamine inactive | Isoprot counter 6128
CCCn1c(SCc2ccc(Cl)cc2)nc2c1c(=O)[nH]c(=O)n2C	D1 mod 5.2 | D1 mod confirm 11480 | Isoprot counter 3456
Cc1ccccc1CNC(=O)c1ccc(CSCc2ccccc2)cc1	none (no result: MMP13 inh, Candida biofilm, D1 mod, AP complement)
CCCc1cc(Nc2cccc(OC)c2)n2ncnc2n1	D1 mod 5.2 | D1 mod confirm 10608 | Isoprot counter 2992
C/C=C/Cn1c(SCc2ccc(Cl)cc2)nc2c1c(=O)[nH]c(=O)n2C	D1 mod 7.3 | D1 mod confirm 13964 | D1 no dopamine inactive | Isoprot counter 5136
COc1ccc(CCNC(=O)c2cnc3n(c2=O)CCS3)cc1OC	D1 mod 4.7 (no result: AP complement) | D1 mod confirm 9460 | D1 no dopamine inactive | Isoprot counter 3844
COc1cc(OC)cc(C(=O)Nn2cc(C(=O)N3CCN(C)CC3)c3ccccc3c2=O)c1	D1 mod 2.9 | D1 mod confirm 5944 | D1 no dopamine inactive | Isoprot counter inactive
Cc1cc(Oc2ccccc2)nc(SCC(=O)Nc2ccc(Cl)cc2Cl)n1	none (no result: MMP13 inh, D1 mod, AP complement)
CCCn1c(Sc2nc3c(c(=O)[nH]c(=O)n3C)n2CCC)nc2c1c(=O)[nH]c(=O)n2C	none (no result: MMP13 inh, Candida biofilm, D1 mod, AP complement)
COc1ccc(OC)c(-n2c(SCC(C)=O)nnc2-c2cccc(S(=O)(=O)N(C)C)c2)c1	D1 mod 3.8 | D1 mod confirm inactive | D1 no dopamine inactive | Isoprot counter inactive
OCC[C@@H]1C[C@H](O)[C@@H](O)[C@@]2(CCCO2)O1	none (no result: MMP13 inh, Candida biofilm, D1 mod, AP complement)
CCc1nc(NCCc2ccccn2)c2nnn(Cc3ccccc3F)c2n1	D1 mod 12 | D1 mod confirm 20308 | D1 no dopamine inactive | Isoprot counter 4856
CCCn1c(=O)c(C(=O)NCc2ccc(OC)c(OC)c2)c(O)c2ccccc21	D1 mod 4.5 | D1 mod confirm 9276 | D1 no dopamine inactive | Isoprot counter 3652
Cc1cc2n(n1)C(c1sccc1C)Nc1ccccc1-2 (stereo unspecified)	D1 mod 8.4 | D1 mod confirm 9040 | Isoprot counter 2616
COC(=O)c1ccccc1CON1C(=O)C(C)(C)N(OCc2ccccc2C(=O)OC)C(=O)C1(C)C	none (no result: MMP13 inh, D1 mod, AP complement)
Cc1cc(-c2ccco2)n(-c2ccccc2)n1	D1 mod 5.9 | D1 mod confirm 13928 | D1 no dopamine inactive | Isoprot counter 3296
CCCC(=O)N1CCN(c2ccc(NC(=S)NC(=O)CC)cc2)CC1	none (no result: MMP13 inh, Candida biofilm, D1 mod, AP complement)
Cc1nnsc1C(=O)Nc1cc(Cl)ccc1Cl	none (no result: MMP13 inh, D1 mod, AP complement)
O=C(CCc1nc(-c2ccccc2F)no1)Nc1ccc(Oc2ccccc2)cc1	D1 mod 8.6 | D1 mod confirm inactive | D1 no dopamine inactive | Isoprot counter inactive
CCOC(=O)c1ccccc1NC(=O)c1cccs1	D1 mod 7.2 | D1 mod confirm 8864 | D1 no dopamine inactive | Isoprot counter 2972
C=CCSc1ncccc1C(=O)NCc1ccccc1	D1 mod 25 | D1 mod confirm 20632 | D1 no dopamine inactive | Isoprot counter 5068
Cn1c(=O)c2c(nc(Br)n2Cc2ccc3ccccc3c2)n(C)c1=O	none (no result: D1 mod, AP complement)
O=C(NCCc1ccccc1)[C@@H]1CC=C[C@@H]2CCN(Cc3ccccc3)C(=O)[C@@H]21	none (no result: MMP13 inh, Candida biofilm, D1 mod, AP complement)
Nc1nc(SCc2ccc3c(c2)OCCO3)n[nH]1	D1 mod 4.9 | D1 mod confirm 9268 | D1 no dopamine inactive | Isoprot counter inactive
C=CC[C@]12C[C@@H](OC)C(=O)C=C1O[C@@H](c1ccc(OC)c(OC)c1)[C@H]2C	none (no result: MMP13 inh, Candida biofilm, D1 mod, AP complement)
Cc1cc(C)cc(SCc2noc(C(=O)NCCN(C)C)c2C(=O)NCCN(C)C)c1	none (no result: MMP13 inh, Candida biofilm, D1 mod, AP complement)
COC(=O)CSc1nc(C)cc(Oc2ccccc2)n1	D1 mod 12 | D1 mod confirm 13148 | Isoprot counter 3404
CCCc1nc(NCc2ccncc2)c2nnn(Cc3ccccc3F)c2n1	hDAT+cocaine -4.2, D1 mod 6.9 | D1 mod confirm 7368 | D1 no dopamine inactive | Isoprot counter inactive
COc1cc(OC)cc(-c2cc3nc4c(c(N5CCN(c6ncccn6)CC5)n3n2)CCCC4)c1	none (no result: D1 mod)
c1cncc(-c2nc(N3CCCCCC3)c3ccccc3n2)c1	D1 mod 12 (no result: hDAT+cocaine) | D1 mod confirm 14412 | D1 no dopamine inactive | Isoprot counter 4184
